Measured values published in PubChem BioAssay.
Results filed as inconclusive are left out. The source made the active and inactive calls.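 Rule for the calls, unless noted: active = viability increase at or above a cutoff of the median across tested compounds plus 3 SD (cut at about 8.5% in these data, passing the limit was not always enough); inconclusive = some gains above the cutoff, reason not given; inactive = the rest.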

Assays:
[1] = OD615 S. cerevisiae growth inhibition, permissive medium, pilot counter-assay, permissive growth control for S. cerevisiae lifespan shortening project (AID 705;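 active = growth inhibition above 25% in both replicates, a cutoff set 3 SD above the mean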); settings: OD615, 24 h, at 10 µM, hits give high values
Procedure, shortened: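 System: S. cerevisiae with engineered DeaD lifespan system. Medium: SC raffinose/galactose permissive medium. Doses: single compound dose of 10 µM, 0.25% DMSO final. Schedule: 24 h exposure, 30 °C. Measured by: OD615 turbidity read. Read-out: growth inhibition.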

[2] = Restrictive medium S. cerevisiae growth inhibition, OD615, pilot screen of yeast lifespan reduction project, restrictive growth control (AID 706;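 active = growth inhibition above a set limit, 3 SD over mean compound inhibition, in both replicates, cut at about 43% in these data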;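 note: modified DeaD lifespan yeast strain shifted to restrictive glucose medium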); settings: OD615, 48 h, at 10 µM, hits give high values
Procedure, shortened: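 Assay system – genetically modified Saccharomyces cerevisiae, DeaD replicative lifespan assay strain · Medium – CSMM-D glucose medium · Doses – 10 µM compound, 0.25% DMSO · Times – 4 h pre-incubation, 48 h exposure at 30 °C · Signal – optical density at 615 nm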

[3] = viability gain of MRP-1-high H69AR cells under doxorubicin, pilot screen, MRP-1 activator project, CellTiter-Glo, duplicate (AID 807); settings: H69AR viability with doxorubicin, CellTiter-Glo luminescence; at 10 µM; hits give high values;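 note: compound pretreatment 18-22 h then 72 h combined with doxorubicin; 0% = doxorubicin alone and 100% = vehicle without doxorubicin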
[4] = growth suppression of beta-catenin knockout HCT116, pilot screen, human colon tumor cells (AID 823;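 active = cell viability at or below a set limit in both duplicate runs, the limit being the all-compound median minus 4 SD, cut at about 23% in these data, passing the limit was not always enough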;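 note: 0% = wells killed by 20 µM Hyamine and 100% = untreated DMSO cell wells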); settings: CellTiter-Glo, 60 h, at 10 µM, hits give low values
[5] = inhibitors of the yeast RAM network, pilot screen, dse1pr::URA3 reporter, 5-FOA selection (AID 869;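 active = inhibition over a set limit, the all-compound mean plus 3 SD, in both replicate runs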;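 note: 0% = DMSO wells with no growth and 100% = 10 µM 1-NA-PP1 with full growth; RAM network block rescues cells from 5-FOA so hits raise OD615 growth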); settings: S. cerevisiae dse1pr::URA3 5-FOA growth, OD615, 2 d; at 10 µM; hits give high values; strain carries analog-sensitive mutant Cbk1 kinase
[6] = RAM signaling pathway blockade in yeast – S. cerevisiae, Pdr1DBD-CYC8 efflux-inhibited sensitized strain, primary screen (AID 1298;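 active = RAM network inhibition above 8.4% in each of two replicates, 3 SD over the compound average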;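 note: 0% = DMSO untreated cells without growth and 100% = 10 µM 1-NA-PP1 full growth; higher means more yeast growth rescued from 5-FOA killing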); settings: S. cerevisiae cbk1-as DSE1-URA3 strain, 5-FOA growth OD615, 2 d; at 50 µM; hits give high values
[7] = growth suppression of PTEN-deleted HCT116, pilot screen, cell-based, HCT116 clonal line, CellTiter-Glo (AID 824;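 active = viability at or below 27.92% in each of two runs, the all-compound median minus 4 SD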;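 note: 0% = 20 µM Hyamine control and 100% = vehicle cell control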); settings: 60 h, at 10 µM, hits give low values

CCCCNC(=O)c1ccc(NC(=O)C2CCCO2)cc1 (stereo unspecified)
inactive: growth inhibition [1] -3.29% | growth inhibition [2] -3.53% | viability increase [3] -0.44% | viability [4] 96.5% | inhibition [5] 1.81% | RAM network inhibition [6] 3.01%

O=C(CN1C(=O)c2cccc3cccc1c23)N1CCN(c2ccc(F)cc2)CC1
inactive: growth inhibition [1] -26.6% | growth inhibition [2] -0.695% | viability increase [3] -2.42% | viability [4] 94.1% | inhibition [5] 2.49% | RAM network inhibition [6] 8.63%

COc1ccc(NC(=O)C2CCC(C)(C(=O)O)C2(C)C)cc1 (stereo unspecified)
inactive: growth inhibition [1] 1% | growth inhibition [2] 3.7% | viability increase [3] -0.59% | viability [4] 96% | inhibition [5] 1.27% | RAM network inhibition [6] 3.75%

COc1ccc(-c2nc(N3CCOCC3)nc3n[nH]c(N)c23)cc1
inactive: growth inhibition [1] -5.32% | growth inhibition [2] 14.9% | viability increase [3] -6.84% | viability [4] 74.7% | inhibition [5] 0.26% | RAM network inhibition [6] 3.37%

Cc1cccc(-n2ncc3c(NCc4ccccc4)ncnc32)c1
inactive: growth inhibition [1] 5.07% | growth inhibition [2] 12.1% | viability increase [3] -5.25% | viability [7] 31.8% | inhibition [5] 1.38% | RAM network inhibition [6] 11.8%

O=C(CCn1nnc2ccccc21)N1CCC(O)(c2cccc(F)c2)CC1
inactive: growth inhibition [1] -3.14% | growth inhibition [2] -7.45% | viability increase [3] -2.75% | viability [7] 101% | inhibition [5] 2.4% | RAM network inhibition [6] 1.86%

CCC(=O)Nc1cc(C)c(NC(=O)c2ccco2)cn1
inactive: growth inhibition [1] -18.1% | growth inhibition [2] -13.9% | viability increase [3] 0.56% | viability [4] 98.5% | inhibition [5] 1.52% | RAM network inhibition [6] 4.21%

CCNc1nc2c(c(=O)n(C)c(=O)n2C)n1Cc1ccc(Cl)cc1
inactive: growth inhibition [1] -6.92% | growth inhibition [2] -2.02% | viability increase [3] -2.02% | viability [7] 58.3% | inhibition [5] -0.48% | RAM network inhibition [6] 1.98%

COc1ccccc1CC(=O)Nc1ccc(-c2nnc(-c3ccco3)o2)cc1
inactive: growth inhibition [1] -3.64% | growth inhibition [2] 8.35% | viability increase [3] -2.58% | viability [7] 77.7% | RAM network inhibition [6] 8.02%

COc1ccc(Oc2coc3c(CN(C)C)c(O)ccc3c2=O)cc1
inactive: growth inhibition [1] -5.32% | growth inhibition [2] -12.9% | viability increase [3] -7.46% | viability [7] 95.3% | inhibition [5] 0.075% | RAM network inhibition [6] -0.21%

COc1ccc(Nc2ncnc3c2cnn3Cc2ccccc2)cc1
inactive: growth inhibition [1] -28.7% | growth inhibition [2] 3.04% | viability increase [3] 1.14% | viability [4] 88.9% | inhibition [5] 1% | RAM network inhibition [6] 3.74%

CC(=O)Nc1c(C(=O)c2ccc(F)cc2)oc2ccccc12
inactive: growth inhibition [1] -23.1% | growth inhibition [2] -4.12% | viability increase [3] -3.23% | viability [4] 87.4% | inhibition [5] 2.3% | RAM network inhibition [6] 7.49%

O=C(c1ccco1)N1CCN(C(=O)C2Cc3ccccc3CN2S(=O)(=O)c2ccc(F)cc2)CC1 (stereo unspecified)
inactive: growth inhibition [1] -12.6% | growth inhibition [2] -9.61% | viability increase [3] -4.67% | viability [4] 97.2% | inhibition [5] 3.29% | RAM network inhibition [6] 7.28%

Cc1c(C(=O)NCc2ccccn2)oc2ccc(S(=O)(=O)N3CCOCC3)cc12
inactive: growth inhibition [1] -0.375% | growth inhibition [2] -7.32% | viability increase [3] -3.28% | viability [7] 94.4% | inhibition [5] 1.13% | RAM network inhibition [6] 0.56%

C=C1c2ccc(C)cc2NC(=O)N1c1ccccc1
inactive: growth inhibition [1] 3.26% | growth inhibition [2] 8.36% | viability increase [3] -3.76% | viability [7] 94.2% | inhibition [5] 0.375% | RAM network inhibition [6] 0.1%

CCOc1ccc(NC(=O)CSc2nnc(-c3ccccc3)n2N)cc1
inactive: growth inhibition [1] -8.33% | growth inhibition [2] -0.575% | viability increase [3] -6.71% | viability [4] 93.8% | inhibition [5] 0.495% | RAM network inhibition [6] 2.18%

CC(=O)c1ccc(C(=O)Nc2nnc(-c3ccc(Cl)cc3)o2)cc1
inactive: growth inhibition [1] -1.45% | growth inhibition [2] 17% | viability increase [3] -3.75% | RAM network inhibition [6] 2.8%
active: viability [7] 22.3%

CCCOc1nc2c(c(=O)n(C)c(=O)n2C)n1Cc1cccc2ccccc12
inactive: growth inhibition [1] -12.5% | growth inhibition [2] -0.875% | viability increase [3] -4.04% | viability [7] 57.7% | inhibition [5] 0.84% | RAM network inhibition [6] 1.64%

CCCOc1ccc(/C(O)=C2/C(=O)C(=O)N(CCN(C)C)C2c2ccco2)cc1 (stereo unspecified)
inactive: growth inhibition [1] -0.855% | growth inhibition [2] 13.9% | viability increase [3] -4.27% | viability [7] 99.6% | inhibition [5] -0.28% | RAM network inhibition [6] -1.54%

Cc1cc2nc3c(c(=O)n2[nH]1)CCCC3
inactive: growth inhibition [1] -6.41% | growth inhibition [2] 0.415% | viability increase [3] -1.07% | viability [7] 105% | inhibition [5] 1.09% | RAM network inhibition [6] -0.25%

CCOC(=O)Nc1cc(C(=O)OCC)c(C)nc1C
inactive: growth inhibition [1] -8.02% | growth inhibition [2] -10% | viability increase [3] -1.85% | viability [4] 98.7% | inhibition [5] 1.25% | RAM network inhibition [6] 0.73%

CS(=O)(=O)c1nc(-c2cccs2)cc(C(F)(F)F)n1
inactive: growth inhibition [1] -22.6% | growth inhibition [2] 1.86% | viability increase [3] -8.04% | viability [4] 53.4% | inhibition [5] 2.05% | RAM network inhibition [6] -0.11%

CC(NC(=O)C(C)(C)C)c1nc2ccccc2n1C (stereo unspecified)
inactive: growth inhibition [1] 5.72% | growth inhibition [2] 5.71% | viability increase [3] -3.14% | viability [4] 95.1% | inhibition [5] 0.63% | RAM network inhibition [6] 3.17%

O=C(COCCOCC(=O)N(c1ccccn1)C1CCCCC1)N(c1ccccn1)C1CCCCC1
inactive: growth inhibition [1] -12.8% | growth inhibition [2] -7.35% | viability increase [3] -2.48% | viability [4] 92.3% | inhibition [5] 1.31% | RAM network inhibition [6] 8.62%

Cc1cc(NC(=O)c2ccc3c(c2)C(=O)N(C2CCCCC2)C3=O)no1
inactive: growth inhibition [1] -4.59% | growth inhibition [2] -6.9% | viability increase [3] -6.76% | viability [7] 41.5% | RAM network inhibition [6] 3.39%

c1csc(CNc2ncnc3sccc23)c1
inactive: growth inhibition [1] 3.62% | growth inhibition [2] -3.59% | viability increase [3] -2% | viability [7] 62.7% | inhibition [5] 2.05% | RAM network inhibition [6] 4.4%

CC1(C)Cc2c(sc3nc(SCC(=O)N4CCOCC4)nc(N)c23)CO1
inactive: growth inhibition [1] -2.9% | growth inhibition [2] 18.3% | viability increase [3] -3.19% | viability [4] 98.9% | inhibition [5] 1.49% | RAM network inhibition [6] 0.62%

O=C(Nc1nnc(C2CC2)o1)c1ccc(S(=O)(=O)N2CCCc3ccccc32)cc1
inactive: growth inhibition [1] -18.1% | growth inhibition [2] -2.5% | viability increase [3] -5.31% | inhibition [5] 0.79% | RAM network inhibition [6] -0.41%
active: viability [4] 14.3%

O=C1c2ccccc2C(=O)N1CCCC(=O)N1CCc2ccccc21
inactive: growth inhibition [1] -21.9% | growth inhibition [2] 8.75% | viability increase [3] -0.37% | viability [4] 95.7% | inhibition [5] 2.44% | RAM network inhibition [6] 10.1%

CCOC(=O)c1ccccc1NC(=O)CC1Nc2ccccc2NC1=O (stereo unspecified)
inactive: growth inhibition [1] -2.62% | growth inhibition [2] -8.37% | viability increase [3] -8.1% | viability [4] 55.7% | inhibition [5] 2.19% | RAM network inhibition [6] 6.39%

COc1ccccc1C(=O)C(O)c1ccccc1OC (stereo unspecified)
inactive: growth inhibition [1] -8.34% | growth inhibition [2] 0.335% | viability increase [3] 0.03% | viability [7] 94.4% | inhibition [5] 0.755% | RAM network inhibition [6] 5.17%

CCCn1c(CN2CCN(c3cccc(Cl)c3)CC2)nc2c1c(=O)n(C)c(=O)n2C
inactive: growth inhibition [1] -4.45% | growth inhibition [2] -8.51% | viability increase [3] -4.06% | viability [7] 54% | RAM network inhibition [6] 1.38%

CC(C)Cn1c(SCC(=O)NC2CCCc3ccccc32)nc(O)cc1=O (stereo unspecified)
inactive: growth inhibition [1] -3.38% | growth inhibition [2] 9.89% | viability increase [3] -2.62% | viability [7] 97.9% | inhibition [5] 1% | RAM network inhibition [6] 2.76%

CC(=O)NCCOC(=O)Nc1ccncc1
inactive: growth inhibition [1] 4.58% | growth inhibition [2] -5.27% | viability increase [3] -0.91% | viability [7] 99.1% | inhibition [5] 1.32% | RAM network inhibition [6] 3.18%

CCOc1ccc(N(CC(=O)NC2CCCCCC2)S(=O)(=O)c2c(C)noc2C)cc1
inactive: growth inhibition [1] -4.29% | growth inhibition [2] -1.42% | viability increase [3] -6.44% | viability [4] 44.8% | inhibition [5] 3.02% | RAM network inhibition [6] 5.55%

CCOC(=O)/C=c1\sc2n(c1=O)CCN=2
inactive: growth inhibition [1] -0.765% | growth inhibition [2] -2% | viability increase [3] -3.32% | viability [4] 91.9% | inhibition [5] 1.44% | RAM network inhibition [6] 2.73%

CCOC(=O)N1CCN(C(=O)c2oc3ccc(S(=O)(=O)N4CC(C)CC(C)C4)cc3c2C)CC1 (stereo unspecified)
inactive: growth inhibition [1] -2.93% | growth inhibition [2] 2.18% | viability increase [3] -6.37% | viability [7] 42.5% | inhibition [5] 1.43% | RAM network inhibition [6] 4.64%

Cc1noc(C)c1C(=O)NCCCc1ccccc1
inactive: growth inhibition [1] -4.23% | growth inhibition [2] -7.88% | viability increase [3] -1.07% | viability [7] 103% | inhibition [5] 0.62% | RAM network inhibition [6] 0.21%

O=C(NCc1cccs1)C1CCCN(S(=O)(=O)c2ccc3c(c2)OCO3)C1 (stereo unspecified)
inactive: growth inhibition [1] -20.3% | growth inhibition [2] -1.21% | viability increase [3] -3.16% | viability [4] 90.8% | inhibition [5] 1.46% | RAM network inhibition [6] 3.17%

CCOC(=O)N1CCN(C(=O)CNS(=O)(=O)c2cccs2)CC1
inactive: growth inhibition [1] 7.6% | growth inhibition [2] 1.46% | viability increase [3] -2.69% | viability [4] 93.3% | inhibition [5] 0.785% | RAM network inhibition [6] 2.76%
